Compound activity deposited in PubChem by Johns Hopkins Ion Channel Center.
This is a sample that favours compounds with a hit; in the whole collection about 3.5% have one here.
RGS4 inh = RGS4 inhibitors, primary screen, cell-based, HEK293 M3R inducible RGS4, calcium flux | Regulator of G-protein signaling 4 (Homo sapiens), P49798 | Fluo-4 calcium flux; stronger effect = higher value; triggered by carbachol at its EC20 | B-score at 10 µM | 310,000 tested, 0.45% active | AID 463165, 2010;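 active means B-score, a plate-corrected calcium signal, over three deviations above library mean, with baseline fluorescence within five deviations of library mean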;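 further: RGS4 expression induced by doxycycline in cells with stable M3 receptor; B-score is computed from the integrated fluorescence ratio over baseline after carbachol; higher B-score means a larger calcium signal and so more RGS4 inhibition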
Target sequence (P49798 whole entry, looked up): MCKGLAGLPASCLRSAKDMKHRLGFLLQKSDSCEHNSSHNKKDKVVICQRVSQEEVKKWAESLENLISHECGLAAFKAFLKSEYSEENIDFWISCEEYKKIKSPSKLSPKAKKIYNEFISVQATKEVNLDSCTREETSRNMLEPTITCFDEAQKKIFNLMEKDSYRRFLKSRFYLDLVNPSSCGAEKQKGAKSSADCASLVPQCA
MrgX1 antagonist = antagonists of human MrgX1 receptor, primary screen, HEK293 cells, Fluo-4 calcium flux | 310,000 tested, 1.3% active | B-score at 10 µM | Mas-related G-protein coupled receptor member X1 (Homo sapiens), Q96LB2 | BAM8-22 antagonism; stronger effect = lower value;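 active means calcium-response B-score plate-corrected more than 3 library SD below zero, starting fluorescence within 5 deviations, no agonist response on first addition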;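 further: peak minus trough fluorescence over baseline after final BAM8-22 challenge near maximal dose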
Target sequence (Q96LB2 whole entry, looked up): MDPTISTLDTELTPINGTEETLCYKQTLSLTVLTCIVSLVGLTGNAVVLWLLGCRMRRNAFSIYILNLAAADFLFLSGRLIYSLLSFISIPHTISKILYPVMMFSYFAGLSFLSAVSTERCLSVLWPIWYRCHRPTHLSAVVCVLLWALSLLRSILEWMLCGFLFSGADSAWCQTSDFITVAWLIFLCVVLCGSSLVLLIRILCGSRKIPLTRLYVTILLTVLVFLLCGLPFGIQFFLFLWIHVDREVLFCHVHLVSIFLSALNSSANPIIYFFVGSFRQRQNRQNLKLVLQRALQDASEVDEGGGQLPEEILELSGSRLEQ
MrgX1 allo act = positive allosteric modulators of MrgX1, primary screen, HEK293 cells, Fluo-4 calcium flux. 310,000 tested, 0.63% active. B-score at 10 µM. AID 588675, 2011. FDSS; stronger effect = higher value. Mas-related G-protein coupled receptor member X1 (Homo sapiens), Q96LB2;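 active means plate-corrected calcium response at least 3 library SD above typical, normal starting fluorescence, not activating the receptor alone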;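 further: compound read alongside a low EC10 to EC30 dose of BAM8-22 agonist; peak minus trough fluorescence over baseline measured at the second addition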
MrgX1 agonist = agonists of human MrgX1 receptor, primary screen, HEK293 cells, Fluo-4 calcium flux. Fluo-4 calcium fluorescence, agonist mode; stronger effect = higher value. B-score at 10 µM. 310,000 tested, 0.44% active. AID 588627, 2011;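 active means calcium response B-score plate-corrected fluorescence ratio at least 3 library SD, with starting fluorescence B-score inside 5 SD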
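times = overnight plating, then 30 min 37 °C plus 30 min room-temperature dye loading | assay system = stable human MrgX1 HEK293 cell line | input = fifteen thousand cells per well | signal = kinetic calcium dye fluorescence, Fluo-4 NW | dosing = compound delivered in addition one of three | read-out = B-scored fluorescence response ratio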
RGS4 act = RGS4 potentiators or activators, primary screen, cell-based, HEK293 M3R inducible RGS4, calcium flux; 310,000 tested, 0.92% active; B-score at 10 µM; carbachol calcium flux Fluo4; stronger effect = lower value; AID 463111, 2010;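 active means B-score of the integrated calcium signal more than 4 SD below the library mean, with starting fluorescence not abnormally high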;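 further: negative B-score means reduced calcium response which marks RGS4 activation or potentiation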
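test system = HEK293 cells with stable M3R and inducible RGS4 | schedule = recording 10 s baseline at 1 Hz, 100 s post-agonist | technique = Fluo4-AM (2 µM) calcium-flux fluorescence, kinetic read | measure = Agonist-evoked peak-minus-minimum fluorescence over baseline, integrated ratio, B score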
Each line names hits and unclear results; the compound was inactive in the other large screens.

O=C(COc1cccc(NC(=O)c2ccccc2)c1)c1ccccc1	none
COc1cccc(C(=O)Nc2ccc(C(=O)c3ccncc3)cc2)c1	MrgX1 allo act 7.1
O=C(NC(=S)Nc1cccc(S(=O)(=O)NC2=NCCC2)c1)c1cc(-c2ccco2)nc2ccccc12	MrgX1 antagonist -4.9
Cc1oc2c(c1C(=O)c1ccc(Cl)cc1)C(=O)C(=O)c1ccccc1-2	none (no result: MrgX1 antagonist, MrgX1 allo act, MrgX1 agonist)
CC(C)CCNC(=O)CSc1nnc(-c2ccc(S(=O)(=O)N3CCCC3)cc2)n1C	MrgX1 antagonist -5.4
CCCCCCN(C(=O)CCCCCN1C(=O)NC(c2ccc(-c3ccccc3)cc2)C(C(=O)OCc2ccccc2)=C1C)C(C(=O)NCCCC)c1ccccc1 (stereo not drawn)	none (no result: MrgX1 antagonist, MrgX1 allo act, MrgX1 agonist)
Cc1ccc(C(=O)N(C)CC(=O)Nc2cccc(C)c2C)o1	none
CCN(CC)CCCCN1c2ccccc2Sc2ccccc21	RGS4 act -7.2
CC(Nc1nc(-c2cccnc2)nc2ccccc12)c1ccc(F)cc1 (stereo not drawn)	RGS4 act -7.1
CC(=O)Oc1ccc2c(=O)c(/C=N/c3cc(=O)[nH]c(=S)[nH]3)coc2c1	MrgX1 allo act 14
CC(=O)c1cccc(CN2CCCC(C(=O)Nc3ccc(-c4ccco4)cc3)C2)c1 (stereo not drawn)	none
Cn1c(SCC(N)=O)nnc1-c1ccc(S(=O)(=O)N2CCCC2)cc1	none
Cc1cc(C(=O)CSc2nncs2)c(C)n1-c1c(C)n(C)n(-c2ccccc2)c1=O	RGS4 act -9.4
CCC(=NC(C)c1ccccc1)c1c(O)n(C)c(=O)n(C)c1=O (stereo not drawn)	MrgX1 antagonist -7.4
COC(=O)CN1C(=O)N/C(=C/c2ccc(OC)cc2)C1=O	MrgX1 agonist 43
COc1ccc(-c2ccc(C3C(C#N)=C(N)Oc4n[nH]c(C)c43)o2)cc1 (stereo not drawn)	MrgX1 agonist 55
COC(=O)c1cc(OC)c(OC)cc1NC(=S)N1CCN(c2ccccn2)CC1	none
CSc1nnc2c(n1)[nH]c1c(C)cccc12	MrgX1 antagonist -4.7
Cc1ccc(S(=O)(=O)NC(C(=O)Oc2ccc3c(C)c(Cl)c(=O)oc3c2)c2ccccc2)cc1 (stereo not drawn)	none
CCC(C)(C(=O)Nc1ccc(OC)cc1)N(C)C(=O)Cn1nnnc1N (stereo not drawn)	none
CC(C)CS(=O)(=O)C1=NSC2=NC(=O)/C(=C\c3ccc(OC(=O)c4ccco4)cc3)C(=N)N21	MrgX1 allo act 15
O=C(Nc1cccc(C(F)(F)F)c1)N1CCC(c2nc(-c3ccc(F)cc3)no2)CC1	RGS4 act -9.3
O=C(COc1ccc(/C=C\[N+](=O)[O-])cc1)N1CCOCC1	MrgX1 agonist 34.9
CCCCCCCCC(=O)N/N=C/c1ccccn1	none
Cc1ccc(CNC(=O)CCNC(=O)c2ccco2)cc1	none
CCOC(=O)N1CCN(S(=O)(=O)c2cc(Br)cnc2N)CC1	RGS4 act -7.4
COc1cccc(C(=O)C[n+]2ccccc2/C=N/O)c1	RGS4 act -7.4
COc1ccc(N2CCN(S(=O)(=O)c3c(C)nc4sccn4c3=O)CC2)cc1	none
Nc1ccc2nc(-c3ccccc3)sc2c1	none
C=CCN1C(=O)S/C(=C/c2ccc(Sc3nc4ccccc4[nH]3)o2)C1=O	MrgX1 antagonist -6.8
CCO/C([O-])=N/c1sn[n+](C)c1C	MrgX1 antagonist -5.3
